Laboratory results published in ChEMBL document CHEMBL1145495, “Polyamine effects on antibiotic susceptibility in bacteria” (2007).
≈ marks a conversion by molar mass, not a printed value. Calls of active or inactive are those of the source. The calls are words filed in the database; no cut-off is given here.

Tests used:
Escherichia coli [1] = test: Antibacterial activity against Escherichia coli K10 at upto 16 mM after 14 to 16 hrs by broth dilution method; assay type: functional, organism-based
Escherichia coli [2] = test: Antibacterial activity against Escherichia coli K12 at upto 16 mM after 14 to 16 hrs by broth dilution method; assay type: functional, organism-based
Escherichia coli [3] = test: Antibacterial activity against Escherichia coli C921-61 at upto 16 mM after 14 to 16 hrs by broth dilution method; assay type: functional, organism-based
Salmonella typhimurium [4] = test: Antibacterial activity against Salmonella enterica serovar Typhimurium LT2 at upto 16 mM after 14 to 16 hrs by broth dilution method; assay type: functional, organism-based; conditions: Salmonella enterica subsp. enterica serovar Typhimurium
Staphylococcus aureus [5] = test: Antibacterial activity against Staphylococcus aureus N315 at upto 16 mM after 14 to 16 hrs by broth dilution method; assay type: functional, organism-based
Staphylococcus aureus [6] = test: Antibacterial activity against Staphylococcus aureus Mu50 at upto 16 mM after 14 to 16 hrs by broth dilution method; assay type: functional, organism-based
Staphylococcus aureus [7] = test: Antibacterial activity against Staphylococcus aureus ATCC 3556 at upto 16 mM after 14 to 16 hrs by broth dilution method; assay type: functional, organism-based
Staphylococcus aureus [8] = test: Antibacterial activity against Staphylococcus aureus N315 after 14 to 16 hrs by broth dilution method; assay type: functional
Method in brief: (§1)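 CLSI broth dilution in cation-adjusted Mueller-Hinton broth with serial twofold dilutions, with or without spermine or spermidine added. Overnight cultures were diluted in saline to OD600 0.1–0.12, and about 10^5 CFU were inoculated. Incubation was 14–16 h at 37°C. MIC was confirmed in three independent experiments. E. coli acrA mutants were tested with 1 mM spermine; P. aeruginosa isolates with 1 mM spermine or 20 mM spermidine.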

Staphylococcus aureus [9] = test: Antibacterial activity against Staphylococcus aureus Mu50 after 14 to 16 hrs by broth dilution method; assay type: functional
Staphylococcus aureus [10] = test: Antibacterial activity against Staphylococcus aureus ATCC 3556 after 14 to 16 hrs by broth dilution method; assay type: functional
Escherichia coli [11] = test: Antibacterial activity against Escherichia coli K10 after 14 to 16 hrs by broth dilution method; assay type: functional
Escherichia coli [12] = test: Antibacterial activity against Escherichia coli K12 after 14 to 16 hrs by broth dilution method; assay type: functional
Escherichia coli [13] = test: Antibacterial activity against Escherichia coli C921-61 after 14 to 16 hrs by broth dilution method; assay type: functional
Salmonella typhimurium [14] = test: Antibacterial activity against Salmonella enterica serovar Typhimurium LT2 after 14 to 16 hrs by broth dilution method; assay type: functional, Salmonella enterica subsp. enterica serovar Typhimurium
Pseudomonas aeruginosa [15] = test: Antibacterial activity against Pseudomonas aeruginosa PAO1 after 14 to 16 hrs by broth dilution method; assay type: functional
Pseudomonas aeruginosa [16] = test: Antibacterial activity against Pseudomonas aeruginosa F4980 after 14 to 16 hrs by broth dilution method; assay type: functional; method in brief: as §1
Pseudomonas aeruginosa [17] = test: Antibacterial activity against Pseudomonas aeruginosa F66336 after 14 to 16 hrs by broth dilution method; assay type: functional
Pseudomonas aeruginosa [18] = test: Antibacterial activity against Pseudomonas aeruginosa M38100A after 14 to 16 hrs by broth dilution method; assay type: functional
Pseudomonas aeruginosa [19] = test: Antibacterial activity against Pseudomonas aeruginosa T2095 after 14 to 16 hrs by broth dilution method; assay type: functional
Pseudomonas aeruginosa [20] = test: Antibacterial activity against Pseudomonas aeruginosa T15464 after 14 to 16 hrs by broth dilution method; assay type: functional; method in brief: as §1
Escherichia coli [21] = test: Antibacterial activity against Escherichia coli W4573 assessed as inhibition of AcrAB efflux pump after 14 to 16 hrs by broth dilution method; assay type: functional
Escherichia coli [22] = test: Antibacterial activity against Escherichia coli N43 acrA mutant assessed as inhibition of AcrAB efflux pump after 14 to 16 hrs by broth dilution method; assay type: functional; method in brief: as §1
Escherichia coli [23] = test: Antibacterial activity against Escherichia coli N818 delta acrA mutant assessed as inhibition of AcrAB efflux pump after 14 to 16 hrs by broth dilution method; assay type: functional; method in brief: as §1
Pseudomonas aeruginosa [24] = test: Antibacterial activity against Pseudomonas aeruginosa H4563 after 14 to 16 hrs by broth dilution method; assay type: functional
Pseudomonas aeruginosa [25] = test: Antibacterial activity against Pseudomonas aeruginosa M22152 after 14 to 16 hrs by broth dilution method; assay type: functional; method in brief: as §1
Pseudomonas aeruginosa [26] = test: Antibacterial activity against Pseudomonas aeruginosa M38100B after 14 to 16 hrs by broth dilution method; assay type: functional
Pseudomonas aeruginosa [27] = test: Antibacterial activity against Pseudomonas aeruginosa T6268 after 14 to 16 hrs by broth dilution method; assay type: functional

NCCCCNCCCN
Activity (Escherichia coli [1]): inactive
Activity (Escherichia coli [2]): inactive
Activity (Escherichia coli [3]): inactive
Activity (Salmonella typhimurium [4]): inactive
Activity (Staphylococcus aureus [5]): inactive
Activity (Staphylococcus aureus [6]): inactive
Activity (Staphylococcus aureus [7]): inactive

CC1(C)S[C@@H]2[C@H](NC(=O)[C@H](N)c3ccc(O)cc3)C(=O)N2[C@H]1C(=O)O [AMOXICILLIN]
MIC (Staphylococcus aureus [8]): 16 µg/mL (≈ 43.8 µM)
MIC (Staphylococcus aureus [9]): 16 µg/mL (≈ 43.8 µM)
MIC (Staphylococcus aureus [10]): 1 µg/mL (≈ 2.74 µM)

CC1(C)S[C@@H]2[C@H](NC(=O)[C@H](N)c3ccccc3)C(=O)N2[C@H]1C(=O)O [AMPICILLIN]
MIC (Escherichia coli [11]): 8 µg/mL (≈ 22.9 µM)
MIC (Escherichia coli [12]): 4 µg/mL (≈ 11.4 µM)
MIC (Escherichia coli [13]): 4 µg/mL (≈ 11.4 µM)
MIC (Salmonella typhimurium [14]): 4 µg/mL (≈ 11.4 µM)
MIC (Staphylococcus aureus [8]): 128 µg/mL (≈ 366 µM)
MIC (Staphylococcus aureus [9]): 64 µg/mL (≈ 183 µM)
MIC (Staphylococcus aureus [10]): 2 µg/mL (≈ 5.72 µM)

CC1(C)S[C@@H]2[C@H](NC(=O)[C@H](NC(=O)N3CCNC3=O)c3ccccc3)C(=O)N2[C@H]1C(=O)O [AZLOCILLIN]
MIC (Escherichia coli [11]): 16 µg/mL (≈ 34.7 µM)
MIC (Escherichia coli [12]): 16 µg/mL (≈ 34.7 µM)
MIC (Escherichia coli [13]): 8 µg/mL (≈ 17.3 µM)
MIC (Salmonella typhimurium [14]): 16 µg/mL (≈ 34.7 µM)
MIC (Staphylococcus aureus [8]): 16 µg/mL (≈ 34.7 µM)
MIC (Staphylococcus aureus [9]): 16 µg/mL (≈ 34.7 µM)
MIC (Staphylococcus aureus [10]): 0.5 µg/mL (≈ 1.08 µM)

CCN1CCN(C(=O)N[C@@H](C(=O)N[C@@H]2C(=O)N3C(C(=O)O)=C(CSc4nnnn4C)CS[C@H]23)c2ccc(O)cc2)C(=O)C1=O [CEFOPERAZONE]
MIC (Staphylococcus aureus [8]): 4 µg/mL (≈ 6.2 µM)
MIC (Staphylococcus aureus [9]): > 1020 µg/mL
MIC (Staphylococcus aureus [10]): 1 µg/mL (≈ 1.55 µM)

CO/N=C(\C(=O)N[C@@H]1C(=O)N2C(C(=O)O)=C(COC(C)=O)CS[C@H]12)c1csc(N)n1 [CEFOTAXIME]
MIC (Staphylococcus aureus [8]): 2 µg/mL (≈ 4.39 µM)
MIC (Staphylococcus aureus [9]): > 1020 µg/mL
MIC (Staphylococcus aureus [10]): 0.5 µg/mL (≈ 1.1 µM)

CC(C)(O/N=C(\C(=O)N[C@@H]1C(=O)N2C(C(=O)[O-])=C(C[n+]3ccccc3)CS[C@H]12)c1csc(N)n1)C(=O)O [CEFTAZIDIME]
MIC (Staphylococcus aureus [8]): 32 µg/mL (≈ 58.5 µM)
MIC (Staphylococcus aureus [9]): 512 µg/mL (≈ 937 µM)
MIC (Staphylococcus aureus [10]): 8 µg/mL (≈ 14.6 µM)

CO/N=C(\C(=O)N[C@@H]1C(=O)N2C(C(=O)O)=C(CSc3nc(=O)c(O)nn3C)CS[C@H]12)c1csc(N)n1 [CEFTRIAXONE]
MIC (Staphylococcus aureus [8]): 4 µg/mL (≈ 7.21 µM)
MIC (Staphylococcus aureus [9]): > 1020 µg/mL
MIC (Staphylococcus aureus [10]): 2 µg/mL (≈ 3.61 µM)

O=C(Cc1cccs1)N[C@@H]1C(=O)N2C(C(=O)[O-])=C(C[n+]3ccccc3)CS[C@H]12 [CEPHALORIDINE]
MIC (Escherichia coli [11]): 8 µg/mL (≈ 19.3 µM)
MIC (Escherichia coli [12]): 4 µg/mL (≈ 9.63 µM)
MIC (Escherichia coli [13]): 4 µg/mL (≈ 9.63 µM)
MIC (Salmonella typhimurium [14]): 0.015 µg/mL (≈ 0.0361 µM)
MIC (Staphylococcus aureus [8]): 1 µg/mL (≈ 2.41 µM)
MIC (Staphylococcus aureus [9]): 16 µg/mL (≈ 38.5 µM)
MIC (Staphylococcus aureus [10]): < 0.06 µg/mL

CC(=O)OCC1=C(C(=O)O)N2C(=O)[C@@H](NC(=O)Cc3cccs3)[C@H]2SC1 [CEPHALOTHIN]
MIC (Staphylococcus aureus [8]): 1 µg/mL (≈ 2.52 µM)
MIC (Staphylococcus aureus [9]): 64 µg/mL (≈ 161 µM)
MIC (Staphylococcus aureus [10]): 0.5 µg/mL (≈ 1.26 µM)

O=C(N[C@H](CO)[C@H](O)c1ccc([N+](=O)[O-])cc1)C(Cl)Cl [CHLORAMPHENICOL]
MIC (Escherichia coli [12]): 32 µg/mL (≈ 99 µM)
MIC (Escherichia coli [13]): 4 µg/mL (≈ 12.4 µM)
MIC (Salmonella typhimurium [14]): 2 µg/mL (≈ 6.19 µM)
MIC (Staphylococcus aureus [8]): 8 µg/mL (≈ 24.8 µM)
MIC (Staphylococcus aureus [9]): 8 µg/mL (≈ 24.8 µM)
MIC (Staphylococcus aureus [10]): 8 µg/mL (≈ 24.8 µM)
MIC (Pseudomonas aeruginosa [15]): 128 µg/mL (≈ 396 µM)
MIC (Pseudomonas aeruginosa [16]): 32 µg/mL (≈ 99 µM)
MIC (Pseudomonas aeruginosa [17]): 8 µg/mL (≈ 24.8 µM)
MIC (Pseudomonas aeruginosa [18]): 4 µg/mL (≈ 12.4 µM)
MIC (Pseudomonas aeruginosa [19]): 32 µg/mL (≈ 99 µM)
MIC (Pseudomonas aeruginosa [20]): 32 µg/mL (≈ 99 µM)
MIC (Escherichia coli [21]): 8 µg/mL (≈ 24.8 µM)
MIC (Escherichia coli [22]): 2 µg/mL (≈ 6.19 µM)
MIC (Escherichia coli [23]): 2 µg/mL (≈ 6.19 µM)

O=C(O)c1cn(C2CC2)c2cc(N3CCNCC3)c(F)cc2c1=O [CIPROFLOXACIN]
MIC (Escherichia coli [11]): ≤ 0.03 µg/mL
MIC (Escherichia coli [12]): ≤ 0.03 µg/mL
MIC (Escherichia coli [13]): ≤ 0.03 µg/mL
MIC (Salmonella typhimurium [14]): ≤ 0.03 µg/mL
MIC (Staphylococcus aureus [8]): 1 µg/mL (≈ 3.02 µM)
MIC (Staphylococcus aureus [9]): 64 µg/mL (≈ 193 µM)
MIC (Staphylococcus aureus [10]): 0.25 µg/mL (≈ 0.754 µM)
MIC (Pseudomonas aeruginosa [16]): 4 µg/mL (≈ 12.1 µM)
MIC (Pseudomonas aeruginosa [24]): 128 µg/mL (≈ 386 µM)
MIC (Pseudomonas aeruginosa [25]): 4 µg/mL (≈ 12.1 µM)
MIC (Pseudomonas aeruginosa [26]): 32 µg/mL (≈ 96.6 µM)
MIC (Pseudomonas aeruginosa [27]): 4 µg/mL (≈ 12.1 µM)
